Assay results taken from ChEMBL document CHEMBL3272005 (J Med Chem, 1978).

Key:
Salmonella typhimurium [1] = assay: Genotoxicity in Salmonella typhimurium TA-1538 after 2 days by Ames test in presence of C57BL/6J mouse liver S9 fraction relative to control; type: toxicity, organism-based; conditions: salmonella enterica subsp. enterica serovar typhimurium, s9, 48 h
[2] = Drug level in ventricular arrthymia patient urine treated with lidocaine at 1.4 mg/min, iv administered for 36 hrs measured after 30 hrs measured after 30 hrs; type: ADME, organism-based; conditions: human, in vivo
In short: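 Aliquots were analysed immediately after collection by CIMS stable isotope dilution with deuterated analogues as internal standards. Analysis was run before and after TiCl3 reduction of the urine.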

[3] = Drug level in po dosed human urine treated with lidocaine; type: ADME, organism-based; conditions: in vivo
In short: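 Analysed by chemical-ionization MS stable isotope dilution, with deuterated N-hydroxy analogues as internal standards. Samples were measured before and after TiCl3 reduction. Released 2,6-dimethylaniline was followed by m/e 122/124 ratios and by GC-CIMS selected ion monitoring. Values are given as % of dose.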

Salmonella typhimurium [4] = assay: Genotoxicity in Salmonella typhimurium TA-1538 after 2 days by Ames test relative to control; type: toxicity, organism-based; conditions: salmonella enterica subsp. enterica serovar typhimurium, 48 h
In short: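 Compounds were tested at 1, 10, 100 and 500 μg, added in Me2SO to top agar. His+ revertant colonies were counted after 2 days at 37 °C and compared with Me2SO-only plates.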

[5] = Plasma concentration in ventricular arrthymia patient at 1.4 mg/min, iv administered for 36 hrs measured after 30 hrs; type: ADME, organism-based; conditions: human
Mus musculus = species: Mus musculus; assay: Carcinogenic activity in Swiss albino mouse; type: toxicity, organism-based; conditions: in vivo

**Q.** What does the source list for `CCNCC(=O)Nc1c(C)cccc1C`?
**A.** Activity (Salmonella typhimurium [1]): Non-toxic; Drug excretion [2]: metabolite_detected; Drug excretion [3]: metabolite_detected; Activity (Salmonella typhimurium [4]): Non-toxic; concentration at 30 h [5]: 680 ng/mL

**Q.** For `Cc1cccc(C)c1N`, which Activity (Salmonella typhimurium [1]) is on record?
**A.** Non-toxic

**Q.** What about the Activity (Salmonella typhimurium [4]) of the same compound?
**A.** Non-toxic

**Q.** For `CCN(CC)CC(=O)N(O)c1c(C)cccc1C`, which Activity (Mus musculus) is on record?
**A.** Non-toxic

**Q.** What about the Activity (Salmonella typhimurium [1]) of the same compound?
**A.** Non-toxic

**Q.** And the Activity (Salmonella typhimurium [4])?
**A.** Non-toxic

**Q.** Which Activity (Mus musculus) does the source give for `CCNCC(=O)N(O)c1c(C)cccc1C` here?
**A.** Non-toxic

**Q.** And the Activity (Salmonella typhimurium [1])?
**A.** Non-toxic

**Q.** And the Activity (Salmonella typhimurium [4])?
**A.** Non-toxic

**Q.** With `[2H]C([2H])(C)N(CC)CC(=O)Nc1c(C)cccc1C` as the compound, how does the Drug excretion [2] read?
**A.** metabolite_detected

**Q.** And the Drug excretion [3]?
**A.** metabolite_detected

**Q.** With `[2H]C([2H])(NCC)C(=O)Nc1c(C)cccc1C` as the compound, how does the Drug excretion [2] read?
**A.** metabolite_detected

**Q.** What about the Drug excretion [3] of the same compound?
**A.** metabolite_detected

**Q.** With `[2H]C([2H])(C)N(CC(=O)N(O)c1c(C)cccc1C)C([2H])([2H])C` as the compound, how does the Activity (Mus musculus) read?
**A.** Non-toxic

**Q.** Which Activity (Mus musculus) does the source give for `Cc1cccc(C)c1NO` here?
**A.** Non-toxic

**Q.** And the Activity (Salmonella typhimurium [1])?
**A.** Non-toxic

**Q.** What about the Drug excretion [2] of the same compound?
**A.** metabolite_detected

**Q.** What about the Drug excretion [3] of the same compound?
**A.** metabolite_detected

**Q.** What about the Activity (Salmonella typhimurium [4]) of the same compound?
**A.** Non-toxic

**Q.** With `[2H]C([2H])([2H])CNCC(=O)N(O)c1c(C)cccc1C` as the compound, how does the Activity (Mus musculus) read?
**A.** Non-toxic

**Q.** With `Cc1cccc(C)c1N(O)C(=O)CCl` as the compound, how does the Activity (Mus musculus) read?
**A.** Non-toxic

**Q.** What does the source list for `CCN(CC)CC(=O)Nc1c(C)cccc1C` [LIDOCAINE]?
**A.** Drug excretion [2]: metabolite_detected; Drug excretion [3]: metabolite_detected; concentration at 30 h [5]: 3100 ng/mL
